MrgX1 allo act: allosterically activates human MrgX1 receptor signaling. Q96LB2. MrgX1-HEK293, Fluo-4 calcium flux, FDSS; stronger effect = higher value. B-score at 10 µM. 310,000 compounds, 0.63% hits. AID 588675;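 active means plate-corrected calcium response at least 3 library SD above typical, normal starting fluorescence, not activating the receptor alone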;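 further: compound read alongside a low EC10 to EC30 dose of BAM8-22 agonist; peak minus trough fluorescence over baseline measured at the second addition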
RGS4 act: potentiators or activators of RGS4. HEK293 M3R/inducible RGS4, carbachol calcium flux Fluo4; stronger effect = lower value. B-score at 10 µM. 310,000 compounds, 0.92% hits. AID 463111;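 active means B-score of the integrated calcium signal more than 4 SD below the library mean, with starting fluorescence not abnormally high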;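 further: negative B-score means reduced calcium response which marks RGS4 activation or potentiation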
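Detection: kinetic calcium fluorescence imaging with Fluo4-AM dye, 2 µM / Material: HEK293 cells with stable M3R and inducible RGS4 / Schedule: recording 10 s baseline at 1 Hz, 100 s post-agonist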
MrgX1 ag: agonists of human MrgX1 receptor; MrgX1-HEK293 cells, Fluo-4 calcium fluorescence, agonist mode; stronger effect = higher value; AID 588627; B-score at 10 µM; Q96LB2; 310,000 compounds, 0.44% hits;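 active means calcium response B-score plate-corrected fluorescence ratio at least 3 library SD, with starting fluorescence B-score inside 5 SD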
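Material: MrgX1-expressing HEK293 cells / Dosing: compound as first of three additions / Incubation: overnight seeding, then 1 h dark dye loading / Signal: Fluo-4 NW calcium fluorescence / Evaluation: B-scored fluorescence response ratio / Benchmarks: positive and negative control wells on each plate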
RGS4 block: inhibitors of human RGS4; P49798; HEK293 M3R/RGS4 inducible, Fluo-4 calcium flux; stronger effect = higher value; triggered by carbachol at its EC20; B-score at 10 µM; 310,000 compounds, 0.45% hits; AID 463165;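 active means B-score, a plate-corrected calcium signal, over three deviations above library mean, with baseline fluorescence within five deviations of library mean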;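 further: RGS4 expression induced by doxycycline in cells with stable M3 receptor; B-score is computed from the integrated fluorescence ratio over baseline after carbachol; higher B-score means a larger calcium signal and so more RGS4 inhibition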
MrgX1 antag: blocks BAM8-22 activation of human MrgX1 receptor; Q96LB2; MRGX1-HEK293 calcium flux, Fluo-4, BAM8-22 antagonism; stronger effect = lower value; B-score at 10 µM; 310,000 compounds, 1.3% hits; AID 588676;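 active means calcium-response B-score plate-corrected more than 3 library SD below zero, starting fluorescence within 5 deviations, no agonist response on first addition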;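 further: peak minus trough fluorescence over baseline after final BAM8-22 challenge near maximal dose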
Cl transport mod: modulates chloride dependent transport by human KCC2 | Q9H2X9 | KCC2 cells, thallium flux FluoZin-2 fluorescence | B-score of Tl+ flux slope (higher = more flux/activation; lower = inhibition) at 10 µM | 190,000 compounds, 2.2% hits;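 active means thallium flux slope and its plate-corrected score both differing from the plate sample mean at a set confidence after two filtering rounds, in either direction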;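 further: slope of fluorescence scaled to starting intensity during 10 to 20 s after thallium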
Target sequence (Q9H2X9 whole entry, looked up): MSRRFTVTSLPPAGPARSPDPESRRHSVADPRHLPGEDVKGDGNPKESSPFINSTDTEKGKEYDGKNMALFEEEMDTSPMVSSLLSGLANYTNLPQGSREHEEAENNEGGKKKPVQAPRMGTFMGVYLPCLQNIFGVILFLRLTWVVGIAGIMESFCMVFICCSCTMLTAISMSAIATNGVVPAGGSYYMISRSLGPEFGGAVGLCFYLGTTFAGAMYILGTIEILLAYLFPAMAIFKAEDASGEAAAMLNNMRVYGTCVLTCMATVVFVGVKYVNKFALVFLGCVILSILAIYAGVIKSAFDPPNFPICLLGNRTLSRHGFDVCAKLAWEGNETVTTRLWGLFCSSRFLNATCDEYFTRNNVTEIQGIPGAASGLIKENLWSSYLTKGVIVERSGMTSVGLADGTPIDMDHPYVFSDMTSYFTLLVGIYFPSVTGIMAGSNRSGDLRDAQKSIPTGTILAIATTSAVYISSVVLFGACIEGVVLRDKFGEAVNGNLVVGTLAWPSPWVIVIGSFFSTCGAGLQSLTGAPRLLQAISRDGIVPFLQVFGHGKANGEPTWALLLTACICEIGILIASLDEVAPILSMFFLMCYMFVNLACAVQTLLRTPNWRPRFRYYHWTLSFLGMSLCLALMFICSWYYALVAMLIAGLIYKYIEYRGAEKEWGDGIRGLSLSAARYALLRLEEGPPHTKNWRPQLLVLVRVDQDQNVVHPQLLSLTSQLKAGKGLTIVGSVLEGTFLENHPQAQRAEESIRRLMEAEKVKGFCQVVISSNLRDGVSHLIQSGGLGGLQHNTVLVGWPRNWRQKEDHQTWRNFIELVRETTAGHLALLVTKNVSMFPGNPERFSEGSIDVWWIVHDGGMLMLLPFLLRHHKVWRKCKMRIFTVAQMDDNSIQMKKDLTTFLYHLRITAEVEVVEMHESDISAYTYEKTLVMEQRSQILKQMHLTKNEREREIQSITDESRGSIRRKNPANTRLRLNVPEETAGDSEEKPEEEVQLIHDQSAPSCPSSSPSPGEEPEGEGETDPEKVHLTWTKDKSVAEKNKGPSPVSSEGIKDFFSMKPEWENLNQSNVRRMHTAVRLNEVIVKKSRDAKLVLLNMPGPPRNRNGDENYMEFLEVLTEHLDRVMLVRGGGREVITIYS
KCC2 sec1: KCC2 (human) modulation, secondary assay; shares compounds with Cl transport mod; HEK293-KCC2, thallium flux, FluoZin2 fluorescence; stronger effect = higher value; 3,700 compounds, 15% hits; AID 1713; normalised thallium flux (F/F0 slope) at 10 µM;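 active means thallium flux slope above the same plate's solvent-only control mean plus 3 SD; inconclusive means the two replicate wells disagree; inactive means no significant difference from solvent-only control wells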
KCC2 bumet counter: thallium flux persisting under bumetanide in KCC2 cells, counter-screen secondary assay | shares compounds with Cl transport mod | HEK293-KCC2 + bumetanide/ouabain, thallium flux FluoZin2; stronger effect = higher value | normalized thallium flux at 10 µM | 3,700 compounds, 49% hits | AID 1714;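 active means thallium entry rate above the same plate's blocked-transporter control wells by more than 3 SD; inconclusive means the two repeat wells disagree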;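 further: raw slope of fluorescence over initial fluorescence between 10 and 20 s after thallium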
KCC2 secondary2: KCC2 (human) modulation, second secondary assay; normalized thallium flux at 10 µM; HEK293-KCC2, thallium flux FluoZin2 fluorescence; actives lie on both sides; F/F0 rise rate, 10–20 s post-thallium; shares compounds with Cl transport mod; 3,700 compounds, 23% hits;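 active means thallium flux slope more than 3 SD above or below the plate's solvent-only control mean, mostly below; inconclusive means the two repeat wells disagreed; inactive means no significant shift from solvent-only controls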
HEK counter1: acts in parental HEK cells, KCC2 counter-screen | shares compounds with Cl transport mod | HEK293 parental cells, thallium flux FluoZin2, ouabain; baseline-ratio fluorescence slope, 10–20 s after thallium | thallium flux rate (normalised fluorescence) at 10 µM | 3,700 compounds, 46% hits | AID 1716;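 active means thallium flux rate significantly above the same plate's solvent-only control wells, beyond their mean plus 3 SD; inconclusive means the two replicate wells gave conflicting results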
KCC2 retest ouab: KCC2 (human) modulation, ouabain retest | shares compounds with Cl transport mod | HEK293-KCC2, thallium flux FluoZin2 fluorescence; bidirectional: low = inhibitor, high = activator | raw Tl+ flux slope (below DMSO = inhibition, above = activation) at 10 µM | 3,700 compounds, 48% hits;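 active means thallium flux slope beyond 3 SD from same-plate DMSO control mean in most replicates, usually higher, sometimes lower; inconclusive means repeat tests gave conflicting results; inactive means no significant difference from controls in most replicates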;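 further: slope of initial-normalized fluorescence between seconds 10 and 20 after thallium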
HEK counter2: acts in parental HEK cells, second KCC2 counter-screen | 3,700 compounds, 33% hits | AID 1718 | thallium flux slope at 10 µM | HEK293 parental, thallium flux FluoZin-2 fluorescence slope | shares compounds with Cl transport mod;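 active means thallium flux slope above the same plate's solvent-control mean plus 3 SD in both duplicate wells; inconclusive means duplicate wells that disagreed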;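 further: run without ouabain in cells lacking the KCC2 cotransporter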
Of the large screens only hits and unclear results are named; the others gave an inactive call (follow-up assays come after a bar, where shown). This is a sample that favours compounds with a hit; in the whole collection about 4.7% have one here.

CC(C)(C)c1ccc(C(=O)/C=C2\NC(=O)CS2)cc1	Cl transport mod 31 | KCC2 sec1 inactive | KCC2 bumet counter 0.049 | KCC2 secondary2 0.05 | HEK counter1 0.035 | KCC2 retest ouab 0.043 | HEK counter2 0.037
COc1ccc(CNC(=O)C2CCN(C(=O)[C@@H]3Cc4ccccc4CN3)CC2)cc1	none (no result: Cl transport mod)
COc1cc(C(O)P(=O)(OCC(C)C)c2ccc(N(C)C)cc2)cc(OC)c1OC (configuration not stated)	none
COc1ccc(OC)c(/C(O)=C/C(=O)C(=O)Nc2cc(C)cc(C)c2)c1	none
O=[N+]([O-])c1ccc(-c2nc(=S)c3c(o2)CCCC3)cc1	Cl transport mod 34 | KCC2 sec1 0.018 | KCC2 bumet counter 0.027 | KCC2 secondary2 inactive | HEK counter1 0.033 | KCC2 retest ouab 0.042 | HEK counter2 0.016
O=C(C1COc2ccccc2O1)N1CCN(c2nc3c(F)cc(F)cc3s2)CC1 (configuration not stated)	none (no result: Cl transport mod)
CCOCCCNC(=O)Cn1cnc2c(cnn2-c2ccc(C)c(C)c2)c1=O	none (no result: Cl transport mod)
O=C(/C=C/c1ccccc1)NC(=S)N1CCSCC1	Cl transport mod 9.7 | KCC2 sec1 0.022 | KCC2 bumet counter 0.026 | KCC2 secondary2 inconclusive | HEK counter1 0.018 | KCC2 retest ouab 0.025 | HEK counter2 0.02
N#Cc1nc(COc2ccccc2Cl)oc1NCc1cccnc1	Cl transport mod -3 | KCC2 sec1 inactive | KCC2 bumet counter inactive | KCC2 secondary2 inactive | HEK counter1 inactive | KCC2 retest ouab 0.022 | HEK counter2 inactive
O=C(COc1ccc(Cl)cc1)NCCCNC(=O)c1ccccn1	none (no result: Cl transport mod)
CCOc1ccc(OCC)c(NC(=O)C2CCN(c3cnccn3)CC2)c1	none (no result: Cl transport mod)
CCn1c(SCC(=O)Nc2ccc(Cl)cc2)nc2nc3c(cc2c1=O)CCCC3	Cl transport mod 4.8 | KCC2 sec1 inconclusive | KCC2 bumet counter 0.015 | KCC2 secondary2 inactive | HEK counter1 0.013 | KCC2 retest ouab inconclusive | HEK counter2 0.013
C=CCN1C(=O)N(/C=C/C)c2cccc3cccc1c23	Cl transport mod 7.6 | KCC2 sec1 inactive | KCC2 bumet counter inactive | KCC2 secondary2 inactive | HEK counter1 0.0057 | KCC2 retest ouab inactive | HEK counter2 inactive
COC(=O)COc1ccc(S(=O)(=O)NCc2ccc3c(c2)OCO3)cc1C	none (no result: Cl transport mod)
O=C(O)Cc1sc(Nc2ccccc2)nc1-c1ccc(Cl)cc1	Cl transport mod -6.7 | KCC2 sec1 inactive | KCC2 bumet counter 0.01 | KCC2 secondary2 inactive | HEK counter1 inactive | KCC2 retest ouab inconclusive | HEK counter2 inactive
S=c1nc(C2CCCCC2)n(-c2ccccc2)[nH]1	Cl transport mod 126 | KCC2 sec1 0.055 | KCC2 bumet counter 0.14 | KCC2 secondary2 0.048 | HEK counter1 0.078 | KCC2 retest ouab 0.11 | HEK counter2 0.031
O=C(c1ccccc1SCc1ccc(F)cc1)N1CCOCC1	Cl transport mod -3.5 | KCC2 sec1 inactive | KCC2 bumet counter inconclusive | KCC2 secondary2 0.024 | HEK counter1 inactive | KCC2 retest ouab 0.014 | HEK counter2 inactive
CCOC(=O)c1c(S(=O)(=O)N2CCCCCC2)c(C)n(C)c1C	none (no result: Cl transport mod)
CCOC(=O)c1ccc(NC(=O)CC2C(=O)N(c3ccc(F)cc3)C(=O)N2CCC(C)C)cc1 (configuration not stated)	Cl transport mod -3.5 | KCC2 sec1 inactive | KCC2 bumet counter inactive | KCC2 secondary2 inactive | HEK counter1 inactive | KCC2 retest ouab inactive | HEK counter2 inactive
O=C(NC(=S)Nc1cccnc1Cl)c1ccco1	Cl transport mod 24.9 | KCC2 sec1 0.0198 | KCC2 bumet counter 0.0505 | KCC2 secondary2 inactive | HEK counter1 inconclusive | KCC2 retest ouab 0.043 | HEK counter2 inconclusive
O=C(NC(=S)Nc1nc(-c2ccc(Br)cc2)cs1)c1ccco1	Cl transport mod 5.5 | KCC2 sec1 inactive | KCC2 bumet counter 0.0078 | KCC2 secondary2 inactive | HEK counter1 0.011 | KCC2 retest ouab inactive | HEK counter2 0.011
Cc1ccc(-n2cccc2/C=N/n2cnnc2)cc1Cl	none (no result: Cl transport mod) | KCC2 sec1 inactive | KCC2 bumet counter inactive | KCC2 secondary2 inactive | HEK counter1 inactive | KCC2 retest ouab inactive | HEK counter2 inactive
CCC(=O)Oc1ccc(C(CC)C(CC)c2ccc(OC(=O)CC)cc2)cc1 (configuration not stated)	Cl transport mod 11 | KCC2 sec1 inactive | KCC2 bumet counter inactive | KCC2 secondary2 inactive | HEK counter1 inactive | KCC2 retest ouab inactive | HEK counter2 inactive
CN(C)Cc1ccc(CNC(=O)COc2ccc3ccccc3c2)cc1	none (no result: Cl transport mod)
COc1ccc(CC2(CO)CCN(Cc3cccc4nccnc34)CC2)cc1	none
COc1ccc(CNc2oc(COc3ccccc3)nc2C#N)cc1	none (no result: Cl transport mod) | KCC2 sec1 inactive | KCC2 bumet counter inconclusive | KCC2 secondary2 inactive | HEK counter1 inactive | KCC2 retest ouab inconclusive | HEK counter2 inactive
Cn1c(=O)n(CC(=O)NCC2CCCO2)c(=O)c2c3c(sc21)CCCC3 (configuration not stated)	none (no result: Cl transport mod)
O=C(NCCc1ccccc1F)C1CCC(=O)N(CCCN2CCCC2=O)C1 (configuration not stated)	none (no result: Cl transport mod)
Cc1ccc2nc(NC(=S)NC(=O)c3ccco3)sc2c1	Cl transport mod 64 | KCC2 sec1 0.024 | KCC2 bumet counter 0.15 | KCC2 secondary2 0.057 | HEK counter1 0.084 | KCC2 retest ouab 0.076 | HEK counter2 0.042
CCOc1ccc(CN(C(=O)c2oc3ccccc3c2C)C2CCS(=O)(=O)C2)cc1 (configuration not stated)	none | KCC2 sec1 inactive | KCC2 bumet counter inactive | KCC2 secondary2 inactive | HEK counter1 inactive | KCC2 retest ouab inactive | HEK counter2 inactive

Source: PubChem BioAssay
